pEC50, pIC50: −log10 of the molar value.
Experiments:
[1] = target: T1, Nuclear receptor ROR-gamma (Homo sapiens, UniProt P51449); test: Inverse agonist activity at Gal4 DNA binding domain-tagged human RORgammat expressed in HEK293T cells assessed as effect on receptor-mediated transcriptional activity by luciferase reporter gene assay; format: functional, cell-based, HEK-293T
T1 sequence (P51449 whole entry): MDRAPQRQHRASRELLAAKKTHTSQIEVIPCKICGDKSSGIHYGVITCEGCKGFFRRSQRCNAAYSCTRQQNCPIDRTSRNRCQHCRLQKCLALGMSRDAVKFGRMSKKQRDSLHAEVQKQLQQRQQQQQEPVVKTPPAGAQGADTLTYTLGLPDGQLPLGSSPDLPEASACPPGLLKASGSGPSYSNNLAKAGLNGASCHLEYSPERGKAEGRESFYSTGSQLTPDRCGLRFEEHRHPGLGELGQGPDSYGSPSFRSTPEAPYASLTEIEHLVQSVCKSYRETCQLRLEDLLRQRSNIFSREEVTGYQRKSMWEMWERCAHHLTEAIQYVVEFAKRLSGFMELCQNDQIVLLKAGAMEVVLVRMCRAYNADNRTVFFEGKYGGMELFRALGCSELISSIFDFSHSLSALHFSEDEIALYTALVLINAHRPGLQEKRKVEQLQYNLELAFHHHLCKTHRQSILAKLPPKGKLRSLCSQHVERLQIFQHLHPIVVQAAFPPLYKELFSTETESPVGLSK
Procedure, shortened: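 293T cells transfected with a Gal4:RORγ luciferase reporter. Cells seeded day 1 and transfected day 2; compound added in assay medium after transfection. Day 3: cells lysed and luminescence read by dual-flash. Dose-response EC50 is the mean of at least two runs.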

[2] = target: T1, Nuclear receptor ROR-gamma; test: Inverse agonist activity at human recombinant GST-tagged RORgammat ligand binding domain assessed as effect on receptor-biotin tagged TRAP220 co-activator peptide interaction using 10 nM GST-RORgamma LBD by FRET-based assay
Procedure, shortened: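 Recombinant human GST-RORγ LBD (10 nM) with 40 nM biotin-TRAP220 co-activator peptide, 50 nM SAAPC, 1.5 nM Eu-anti-GST IgG. Buffer: 20 mM Tris-HCl pH 7.0, 60 mM NaCl, 5 mM MgCl2, 1 mM DTT, 0.1% BSA, 1.0% DMSO. FRET read on plate reader. IC50 is the mean of at least two runs.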

[3] = Clearance in rat hepatocytes relative to hepatic blood flow; format: ADME, cell-based, Liver, Hepatocyte; conditions: read-out: CLH
[4] = Clearance in mouse hepatocytes relative to hepatic blood flow; format: ADME, cell-based, Liver, Hepatocyte; conditions: read-out: CLH
[5] = Clearance in human hepatocytes relative to hepatic blood flow; format: ADME, cell-based, Liver, Hepatocyte; conditions: read-out: CLH
[6] = target: T1, Nuclear receptor ROR-gamma; test: Inverse agonist activity at human recombinant GST-tagged RORgammat ligand binding domain assessed as effect on receptor-biotin tagged TRAP220 co-activator peptide interaction using 10 nM GST-RORgamma LBD by FRET-based assay
[7] = Cmax in rat at 2 mg/kg, iv; format: ADME, organism-based; set-up: dose 2 mg/kg, route intravenous; conditions: in vivo
Procedure, shortened: (§1)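 Rats dosed at 2.0 mg/kg intravenously in SPEW vehicle. Plasma exposure profiled for T1/2 and Cmax.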

[8] = Apparent permeability from apical to basolateral side in human Caco2 cells; format: ADME, cell-based; conditions: Caco-2
[9] = AUC (infinity) in rat at 10 mg/kg, po; format: ADME, organism-based; set-up: dose 10 mg/kg, route oral, time infinity; conditions: in vivo
Procedure, shortened: (§2)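 Rat PK; iv dosing at 2.0 mg/Kg in SPEW vehicle, oral dosing at 10 mg/Kg in 0.1% CMC-0.2%Tween; AUCinf reported in ng*hr/mL.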

[10] = Oral bioavailability in rat at 10 mg/kg; format: ADME, organism-based; conditions: in vivo
[11] = test system: Rattus norvegicus; test: Clearance in rat at 2 mg/kg, iv relative to hepatic blood flow; format: ADME, organism-based, Liver; conditions: in vivo
Procedure, shortened: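 Rats given 2.0 mg/kg iv in SPEW vehicle. Clearance is expressed as % of hepatic blood flow (%Qh).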

[12] = Cmax in rat at 10 mg/kg, po; format: ADME, organism-based; set-up: dose 10 mg/kg, route oral; conditions: in vivo
[13] = AUC (infinity) in rat at 2 mg/kg, iv; format: ADME, organism-based; set-up: dose 2 mg/kg, time infinity, route intravenous; conditions: in vivo; procedure, shortened: as §2
[14] = Apparent permeability from basolateral to apical side in human Caco2 cells; format: ADME, cell-based; conditions: Caco-2
[15] = Half life in rat at 2 mg/kg, iv; format: ADME, organism-based; conditions: in vivo; procedure, shortened: as §1
[16] = Inhibition of CYP450 (unknown origin); format: ADME; conditions: human

Compound | pEC50 [1] | pIC50 [2] | further results
NC(=O)c1ccc(Cl)c(-c2ccc3c(c2)CCCN3C(=O)c2c(F)cccc2Cl)c1 | 6.70 | 6.66 | –
NC(=O)c1cccc(-c2ccc3c(c2)CCCN3C(=O)c2c(F)cccc2Cl)c1 | – | 5.21 | –
NC(=O)c1cc(-c2ccc3c(c2)CCCN3C(=O)c2c(F)cccc2Cl)ccc1F | – | 5.03 | –
NC(=O)c1cc(-c2ccc3c(c2)CCCN3C(=O)c2c(F)cccc2Cl)c(F)cc1F | – | 5.15 | –
NC(=O)c1cc(-c2ccc3c(c2)CCCN3C(=O)c2c(F)cccc2Cl)c(Cl)cc1F | 6.85 | 6.26 | –
CNC(=O)c1ccc(Cl)c(-c2ccc3c(c2)CCCN3C(=O)c2c(F)cccc2Cl)c1 | 6.70 | 7.00 | –
CN(C)C(=O)c1ccc(Cl)c(-c2ccc3c(c2)CCCN3C(=O)c2c(F)cccc2Cl)c1 | – | 5.68 | –
CCNC(=O)c1ccc(Cl)c(-c2ccc3c(c2)CCCN3C(=O)c2c(F)cccc2Cl)c1 | 6.80 | 6.48 | –
O=C(NC1CCCC1)c1ccc(Cl)c(-c2ccc3c(c2)CCCN3C(=O)c2c(F)cccc2Cl)c1 | 6.48 | 6.43 | –
O=C(NCCO)c1ccc(Cl)c(-c2ccc3c(c2)CCCN3C(=O)c2c(F)cccc2Cl)c1 | 6.68 | 6.72 | –
O=C(NCC(O)CO)c1ccc(Cl)c(-c2ccc3c(c2)CCCN3C(=O)c2c(F)cccc2Cl)c1 (configuration not stated) | – | 6.12 | –
O=C(NCCN1CCOCC1)c1ccc(Cl)c(-c2ccc3c(c2)CCCN3C(=O)c2c(F)cccc2Cl)c1 | – | 5.67 | –
NC(=O)c1ccc(Cl)c(-c2ccc3c(c2)CCN3C(=O)c2c(F)cccc2Cl)c1 | – | 5.32 | –
CC1(C)Cc2cc(-c3cc(C(N)=O)ccc3Cl)ccc2N(C(=O)c2c(F)cccc2Cl)C1 | 6.35 | 6.19 | –
CC1(C)CCN(C(=O)c2c(F)cccc2Cl)c2ccc(-c3cc(C(N)=O)ccc3Cl)cc21 | 6.52 | 6.70 | –
NC(=O)c1ccc(Cl)c(-c2ccc3c(c2)C(F)(F)CCN3C(=O)c2c(F)cccc2Cl)c1 | – | 5.44 | hepatic extraction ratio [3]: 0.86; hepatic extraction ratio [4]: 0.83; hepatic extraction ratio [5]: 0.74
NC(=O)c1ccc(Cl)c(-c2ccc3c(c2)OCCN3C(=O)c2c(F)cccc2Cl)c1 | – | 5.72 | hepatic extraction ratio [3]: 0.85; hepatic extraction ratio [4]: 0.82; hepatic extraction ratio [5]: 0.76
CN(C(=O)c1c(F)cccc1Cl)c1ccc(-c2cc(C(N)=O)ccc2Cl)cc1 | – | – | pIC50 [6]: 5.06

Compound | pEC50 [1] | pIC50 [2] | further results
CCN(C(=O)c1c(F)cccc1Cl)c1ccc(-c2cc(C(N)=O)ccc2Cl)cc1 | – | – | pIC50 [6]: 5.89
CN(C(=O)c1c(F)cccc1Cl)c1ccc(-c2cc(C(N)=O)ccc2Cl)cc1F | – | – | pIC50 [6]: 5.71
CN(C(=O)c1c(F)cccc1Cl)c1ccc(-c2cc(C(N)=O)ccc2Cl)cc1Cl | – | – | pIC50 [6]: 5.68
CN(C(=O)c1c(F)cccc1Cl)c1ccc(-c2cc(C(N)=O)ccc2Cl)cc1Br | 6.11 | – | pIC50 [6]: 6.09
Cc1cc(-c2cc(C(N)=O)ccc2Cl)ccc1N(C)C(=O)c1c(F)cccc1Cl | – | – | pIC50 [6]: 5.37
CCc1cc(-c2cc(C(N)=O)ccc2Cl)ccc1N(C)C(=O)c1c(F)cccc1Cl | 6.46 | – | pIC50 [6]: 6.14
COc1cc(-c2cc(C(N)=O)ccc2Cl)ccc1N(C)C(=O)c1c(F)cccc1Cl | 6.01 | – | pIC50 [6]: 6.43
CCN(C(=O)c1c(F)cccc1Cl)c1ccc(-c2cc(C(N)=O)ccc2Cl)cc1OC | – | – | pIC50 [6]: 5.82
CCN(C(=O)c1c(F)cccc1Cl)c1ccc(-c2cc(C(N)=O)ccc2Cl)cc1C(F)(F)F | – | 5.80 | –
CC(C)Oc1cc(-c2cc(C(N)=O)ccc2Cl)ccc1N(C)C(=O)c1c(F)cccc1Cl | 6.74 | 7.27 | –
CCCCOc1cc(-c2cc(C(N)=O)ccc2Cl)ccc1N(C)C(=O)c1c(F)cccc1Cl | 7.00 | 7.66 | –
CN(C(=O)c1c(F)cccc1Cl)c1ccc(-c2cc(C(N)=O)ccc2Cl)cc1OCC(F)(F)F | 7.03 | 7.96 | Cmax [7]: 2.35 µg/mL; Papp A→B [8]: 322 nm/s; hepatic extraction ratio [3]: 0.83; AUC(0-inf) [9]: 1.55 µg·h/mL; bioavailability [10]: 28%; CLH [11]: 54%; Cmax [12]: 1.01 µg/mL; AUC(0-inf) [13]: 1.13 µg·h/mL; Papp B→A [14]: 353 nm/s; half-life [15]: 1.3 h; hepatic extraction ratio [5]: 0.88; inhibition (INH) [16]: Not Active
CN(C(=O)c1c(F)cccc1Cl)c1ncc(-c2cc(C(N)=O)ccc2Cl)cc1OCC(F)(F)F | 6.61 | 7.70 | Papp A→B [8]: 359 nm/s; Papp B→A [14]: 545 nm/s; inhibition (INH) [16]: Not Active
CN(C(=O)c1c(F)cccc1Cl)c1ncc(-c2cc(C(N)=O)ccc2Cl)cc1OCC1CCC1 | 7.24 | 8.00 | –
[2H]C([2H])([2H])N(C(=O)c1c(F)cccc1Cl)c1ncc(-c2cc(C(N)=O)ccc2Cl)cc1OCC1CCC1 | 7.22 | 8.00 | –
CCN(CC)c1cc(-c2cc(C(N)=O)ccc2Cl)ccc1N(C)C(=O)c1c(F)cccc1Cl | 7.92 | 8.52 | –
CN(C(=O)c1c(F)cccc1Cl)c1ccc(-c2cc(C(N)=O)ccc2Cl)cc1N1CCCCC1 | 8.10 | 8.52 | –

Continued, in another order:

pEC50 [1] | pIC50 [2] | Compound | further results
6.35 | 6.52 | Cc1ccc(C(N)=O)cc1-c1ccc2c(c1)CCCN2C(=O)c1c(F)cccc1Cl | –
– | 6.00 | COc1ccc(C(N)=O)cc1-c1ccc2c(c1)CCCN2C(=O)c1c(F)cccc1Cl | –
– | 4.96 | NC(=O)c1ccc(F)c(-c2ccc3c(c2)CCCN3C(=O)c2c(F)cccc2Cl)c1 | –
– | 4.89 | NC(=O)c1cc(F)cc(-c2ccc3c(c2)CCCN3C(=O)c2c(F)cccc2Cl)c1 | –
– | 5.87 | COCCNC(=O)c1ccc(Cl)c(-c2ccc3c(c2)CCCN3C(=O)c2c(F)cccc2Cl)c1 | –
6.28 | 6.44 | NC(=O)c1ccc(Cl)c(-c2ccc3c(c2)CCCCN3C(=O)c2c(F)cccc2Cl)c1 | –
– | 5.00 | CC1CCc2cc(-c3cc(C(N)=O)ccc3Cl)ccc2N1C(=O)c1c(F)cccc1Cl (configuration not stated) | –
6.68 | 6.60 | CN1CCN(C(=O)c2c(F)cccc2Cl)c2ccc(-c3cc(C(N)=O)ccc3Cl)cc21 | –
6.32 | – | CN(C(=O)c1c(F)cccc1Cl)c1ccc(-c2cc(C(N)=O)ccc2Cl)cc1C(F)(F)F | pIC50 [6]: 6.64
6.74 | 7.30 | CCOc1cc(-c2cc(C(N)=O)ccc2Cl)ccc1N(C)C(=O)c1c(F)cccc1Cl | –
7.24 | 7.96 | CCCOc1cc(-c2cc(C(N)=O)ccc2Cl)ccc1N(C)C(=O)c1c(F)cccc1Cl | –
6.61 | 7.05 | [2H]C([2H])([2H])N(C(=O)c1c(F)cccc1Cl)c1ncc(-c2cc(C(N)=O)ccc2Cl)cc1OCC(F)(F)F | –
6.14 | 6.30 | CCNc1cc(-c2cc(C(N)=O)ccc2Cl)ccc1N(C)C(=O)c1c(F)cccc1Cl | –
– | 6.15 | Cn1ccc2c(S(=O)(=O)N(CC(F)(F)F)c3ccc(-c4cc(C(N)=O)ccc4Cl)cc3)cccc21 | –

From ChEMBL document CHEMBL3596154, “Discovery of biaryl carboxylamides as potent RORγ inverse agonists” (Bioorg Med Chem Lett, 2015)
